Results as given in PMC5552238 (EBioMedicine, 2017).

Tested on: subcutaneous Hepa1-6 liver cancers
Assay: Subcutaneous Hepa1-6 liver cancers, 747 combined with low-dose sorafenib
Type: in vivo, mouse
Settings: sorafenib low dose 10 mg/kg
How it was run: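 Hepa1-6 cells (1.5 × 106) injected into right flank; mice randomized at ~0.5 cm tumors. Test compound given i.p. daily (0.5% HPMC/0.2% Tween), alone or with sorafenib 10 mg/kg intragastric. Volume = 1/2a × b². End-point paraffin sections stained for F4/80, Arg-1 and cleaved caspase-3 (primary overnight at 4 °C, HRP secondary 1 h at 37 °C, DAB). Sorted intratumoral CD8+ T cells analysed by qRT-PCR normalized to GAPDH/L32.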

With `CNC(=O)c1cc(Oc2ccc(NC(=O)Nc3ccc(Cl)c(C(F)(F)F)c3)cc2)ccn1` [sorafenib] the “therapeutic effect on subcutaneous tumors” value was “no efficacy”.
